Test results from ChEMBL document CHEMBL3102834, “Discovery of 5-substituted pyrrolo[2,3-d]pyrimidine antifolates as dual-acting inhibitors of glycinamide ribonucleotide formyltransferase and 5-aminoimidazole-4-carboxamide ribonucleotide formyltransferase in de novo purine nucleotide biosynthesis: implications of inhibiting …” (J Med Chem, 2013).
Values belong to the compound of their own block, whether it stands above or below them. Activity calls are given as the source filed them. The calls are words filed in the database; no cut-off is given here.

Columns and labels:
[1] = Cytotoxicity against chinese hamster R2(VC) cells after 96 hrs by CellTitre-Blue fluorescence assay; format: functional, cell-based; settings: Cricetulus griseus
In short: (§1)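 CHO sublines were grown in FF-RPMI/DFBS; transfectants were maintained with G418. Cells were exposed to antifolate (0–1 μM) for 96 h at 37 °C with 2 nM LCV (RT16) or 25 nM LCV (R2/PCFT4). PC43-10 cells were grown in standard RPMI1640/DFBS instead. FRα specificity was tested by adding 200 nM folic acid. Viable cells were read by CellTiter-Blue fluorescence (ex 560/em 590), and IC50 was taken from dose–response curves; means of 3–10 experiments.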

R2 [2] = assay: Cytotoxicity against chinese hamster R2 cells expressing human PCFT4 after 96 hrs by CellTitre-Blue fluorescence assay; format: functional, cell-based, Cricetulus griseus; settings: R2, 96 h
KB [3] = assay: Cytotoxicity against human KB cells at 10 mM after 96 hrs by CellTitre-Blue fluorescence assay; format: functional; settings: read-out: GI
In short: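 KB cells were exposed for 96 h at 37 °C to metformin (0–10 mM) or AICA (0–2 mM) in FF-RPMI/DFBS with 2 nM LCV. Growth was read by CellTiter-Blue fluorescence relative to drug-free cells.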

[4] = biological target: Bifunctional purine biosynthesis protein ATIC (Homo sapiens) (UniProt P31939); assay: Inhibition of AICARFTase in human KB cells assessed as phosphorylated AMPK at 10 mM after 48 hrs by Western blot analysis; format: cell-based
Chain of Bifunctional purine biosynthesis protein ATIC (Homo sapiens) (P31939 whole entry, looked up): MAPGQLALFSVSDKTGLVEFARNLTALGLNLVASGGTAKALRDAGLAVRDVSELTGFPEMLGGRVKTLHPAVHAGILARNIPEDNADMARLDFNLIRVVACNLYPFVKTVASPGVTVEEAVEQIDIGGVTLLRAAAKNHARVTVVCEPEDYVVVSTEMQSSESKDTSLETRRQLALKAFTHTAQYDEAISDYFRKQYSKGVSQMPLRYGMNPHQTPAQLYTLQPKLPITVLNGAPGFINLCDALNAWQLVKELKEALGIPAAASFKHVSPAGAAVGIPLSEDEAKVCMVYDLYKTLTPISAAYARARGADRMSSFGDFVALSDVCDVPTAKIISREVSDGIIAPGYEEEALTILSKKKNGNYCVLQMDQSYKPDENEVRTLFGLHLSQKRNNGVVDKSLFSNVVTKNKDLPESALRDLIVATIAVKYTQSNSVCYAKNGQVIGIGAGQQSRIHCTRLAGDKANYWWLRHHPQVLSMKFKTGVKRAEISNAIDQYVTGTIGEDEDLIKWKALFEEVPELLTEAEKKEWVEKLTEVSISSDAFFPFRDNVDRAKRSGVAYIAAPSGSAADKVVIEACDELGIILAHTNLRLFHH
In short: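 KB cells were treated for 48 h with 10 μM thymidine, or with AMPK activators (metformin 10 mM, AICA 1 mM, AICAR 1 mM) against a water/DMSO vehicle. Cells were sonicated in 10 mM Tris-HCl pH 7.0 with protease/phosphatase inhibitors. 90 μg protein was run on 4–20% SDS gels and blotted for phospho-AMPK, total AMPK and β-actin, with infrared detection.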

KB [5] = assay: Cytotoxicity against human KB cells expressing human RFC/FRalpha/PCFT after 96 hrs by CellTitre-Blue fluorescence assay in presence of AICA; format: functional, cell-based
In short: (§2)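 KB cells were grown in FF-RPMI with DFBS and 2 nM LCV, exposed to antifolate (0–1 μM) for 96 h at 37 °C, and read by CellTiter-Blue fluorescence. IC50 was taken from dose–response curves relative to untreated cells. Protection arms added adenosine 60 μM, thymidine 10 μM, AICA 320 μM, or folic acid 200 nM. Means of 3–10 experiments.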

KB [6] = assay: Cytotoxicity against human KB cells expressing human RFC/FRalpha/PCFT after 96 hrs by CellTitre-Blue fluorescence assay in presence of adenosine; format: functional, cell-based; in short: as §2
KB [7] = assay: Cytotoxicity against human KB cells expressing human RFC/FRalpha/PCFT after 96 hrs by CellTitre-Blue fluorescence assay in presence of thymidine; format: functional, cell-based; in short: as §2
[8] = Cytotoxicity against chinese hamster RT16 cells expressing human FRalpha after 96 hrs by CellTitre-Blue fluorescence assay in presence of folic acid; format: functional, cell-based; settings: Cricetulus griseus, RT16, 96 h; in short: as §1
R2 [9] = assay: Cytotoxicity against chinese hamster R2 cells after 96 hrs by CellTitre-Blue fluorescence assay; settings: Cricetulus griseus, R2, 96 h
KB [10] = assay: Cell cycle arrest in human KB cells assessed as accumulation at G2/M phase at 1 uM after 96 hrs by propidium iodide staining-based flow cytometry (reference value: 13.2%); format: functional
KB [11] = assay: Cell cycle arrest in human KB cells assessed as accumulation at S phase at 1 uM after 96 hrs by propidium iodide staining-based flow cytometry (reference value: 15.9%); format: functional
KB [12] = assay: Cell cycle arrest in human KB cells assessed as accumulation at G1/G0 phase at 1 uM after 96 hrs by propidium iodide staining-based flow cytometry (reference value: 67.4%); format: functional
KB [13] = assay: Cell cycle arrest in human KB cells assessed as accumulation at sub-G1 phase at 1 uM after 96 hrs by propidium iodide staining-based flow cytometry (reference value: 3.5%); format: functional
[14] = biological target: Folate receptor alpha (Homo sapiens) (UniProt P15328); assay: Displacement of [3H]folic acid from human FRalpha expressed in chinese hamster RT16 cells after 15 mins by scintillation counting analysis; format: cell-based
Chain of Folate receptor alpha (Homo sapiens) (P15328 25-234 limits assumed): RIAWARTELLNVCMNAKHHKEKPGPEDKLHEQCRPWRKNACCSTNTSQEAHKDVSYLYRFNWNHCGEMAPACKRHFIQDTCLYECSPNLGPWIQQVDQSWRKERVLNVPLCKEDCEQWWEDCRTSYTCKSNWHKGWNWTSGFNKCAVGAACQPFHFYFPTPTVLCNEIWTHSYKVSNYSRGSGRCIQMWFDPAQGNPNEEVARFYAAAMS
In short: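 FRα-expressing RT16 CHO cells (~1.5 × 10^6) were grown as monolayers. Bound folates were stripped with ice-cold acetate buffer (pH 3.5), then neutralised with HEPES-buffered saline (pH 7.4). Cells were then competed with [3H]folic acid against graded unlabelled ligand. Bound label read by scintillation, normalised to Folin-phenol protein (pmol/mg). Relative affinity = inverse molar ratio for 50% displacement, folic acid set at 1. Three experiments.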

[15] = biological target: T1, Reduced folate transporter (Homo sapiens) (UniProt P41440); assay: Inhibition of human RFC expressed in chinese hamster PC43-10 cells assessed as reduction of [3H]MTX uptake at 10 uM after 48 hrs by scintillation counting analysis relative to control; format: cell-based
T1 sequence (whole entry): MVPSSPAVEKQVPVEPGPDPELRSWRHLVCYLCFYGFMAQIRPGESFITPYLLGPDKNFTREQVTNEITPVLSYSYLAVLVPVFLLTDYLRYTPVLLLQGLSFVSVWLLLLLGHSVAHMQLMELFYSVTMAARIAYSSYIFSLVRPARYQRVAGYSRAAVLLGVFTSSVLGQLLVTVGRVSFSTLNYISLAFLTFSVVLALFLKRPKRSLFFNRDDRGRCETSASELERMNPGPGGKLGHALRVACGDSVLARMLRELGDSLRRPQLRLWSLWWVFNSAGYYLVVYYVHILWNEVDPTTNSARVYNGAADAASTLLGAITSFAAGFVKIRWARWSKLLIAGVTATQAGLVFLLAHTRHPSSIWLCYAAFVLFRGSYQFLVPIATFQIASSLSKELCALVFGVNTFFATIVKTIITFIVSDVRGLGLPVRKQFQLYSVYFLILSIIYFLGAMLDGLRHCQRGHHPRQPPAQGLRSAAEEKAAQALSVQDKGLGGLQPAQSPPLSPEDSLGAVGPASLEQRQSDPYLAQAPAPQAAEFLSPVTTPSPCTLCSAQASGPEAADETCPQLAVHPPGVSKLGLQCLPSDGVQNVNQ
In short: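 PC43-10 CHO cells expressing human RFC (~1.5 × 10^6) were seeded 48 h before assay. Uptake of 0.5 μM [3H]MTX was run in Hank's balanced salts for 2 min at 37 °C, with or without 10 μM unlabelled inhibitor, and stopped with ice-cold PBS. Cells were dissolved in 0.5 N NaOH, counted by scintillation and normalised to Folin-phenol protein (pmol/mg). RFC-null R2 cells gave baseline. Three experiments.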

[16] = (§3) Inhibition of GARFTase in human KB cells assessed as incorporation of [14C]-glycine into [14C]-formyl GAR incubated 30 mins prior to [14C]-glycine addition measured after 16 hrs by radiometric assay in presence of azaserin; format: cell-based
In short: (§4)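 KB cells were preincubated 1 h in folate- and glutamine-free medium with 2 nM LCV and a range of drug concentrations. Azaserine (4 μM final) was added for 30 min, then 2 mM glutamine and [14C(U)]glycine (0.1 mCi/L) for 16 h at 37 °C. TCA extracts were ether-washed and run on AG1×8 anion exchange. [14C]formyl GAR was measured per mg protein, and IC50 was set against DMSO controls; three experiments.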

KB [17] = assay: as §3; format: cell-based; in short: as §4
KB [18] = assay: Induction of apoptosis in human KB cells assessed as viable cells at 1 uM after 96 hrs by Annexin V-FITC/7-AAD staining-based flow cytometry (RVB = 89.6%); format: functional; settings: read-out: Activity
KB [19] = assay: Induction of apoptosis in human KB cells assessed as necrotic cells at 1 uM after 96 hrs by Annexin V-FITC/7-AAD staining-based flow cytometry (RVB = 7.80%); format: functional
KB [20] = assay: Induction of apoptosis in human KB cells assessed as late apoptotic cells at 1 uM after 96 hrs by Annexin V-FITC/7-AAD staining-based flow cytometry (reference value: 2.09%); format: functional
KB [21] = assay: Induction of apoptosis in human KB cells assessed as early apoptotic cells at 1 uM after 96 hrs by Annexin V-FITC/7-AAD staining-based flow cytometry (reference value: 0.485%); format: functional

Compound: Nc1nc2[nH]c(CCCCCCc3ccc(C(=O)N[C@@H](CCC(=O)O)C(=O)O)cc3)cc2c(=O)[nH]1
IC50 [1]: > 1000 nM | IC50 (R2 [2]): > 1000 nM

Compound: Cc1nc(=O)c2cc(CN(C)c3ccc(C(=O)N[C@@H](CCC(=O)O)C(=O)O)s3)ccc2[nH]1 [RALTITREXED]
IC50 [1]: > 1000 nM

inhibition [4]: inactive
Compound: CN(C)C(=N)NC(=N)N [METFORMIN]
inhibition of growth at 10000 µM (KB [3]): 32%

Compound: Nc1nc2[nH]cc(CCCCCc3ccc(C(=O)N[C@@H](CCC(=O)O)C(=O)O)cc3)c2c(=O)[nH]1
Activity (KB [5]): inactive | Activity (KB [6]): inactive | Activity (KB [7]): Active | IC50 [1]: > 1000 nM | IC50 (R2 [2]): > 1000 nM | IC50 [8]: > 1000 nM | IC50 (R2 [9]): > 1000 nM

Compound: Nc1nc2[nH]c(CCCCc3ccc(C(=O)N[C@@H](CCC(=O)O)C(=O)O)cc3)cc2c(=O)[nH]1
Activity (KB [10]): 1.2% | Activity (KB [11]): 31.4% | Activity (KB [12]): 22.3% | Activity (KB [13]): 45.1% | Activity [14]: Active | inhibition [15]: < 25% | IC50 [1]: > 1000 nM | IC50 [16]: 5.71 nM | inhibition (KB [17]): Dose-dependent effect | viability at 1 µM (KB [18]): 35% | Activity (KB [19]): 0.748% | Activity (KB [20]): 28.8% | Activity (KB [21]): 35.5%

Compound: Nc1nc2[nH]cc(CCCc3ccc(C(=O)N[C@@H](CCC(=O)O)C(=O)O)cc3)c2c(=O)[nH]1
Activity (KB [5]): Active | Activity (KB [6]): inactive | Activity (KB [7]): Active | IC50 [1]: > 1000 nM | IC50 [8]: > 1000 nM | IC50 (R2 [9]): > 1000 nM

Compound: Nc1nc2[nH]c(CCCCCc3ccc(C(=O)N[C@@H](CCC(=O)O)C(=O)O)cc3)cc2c(=O)[nH]1
IC50 [1]: > 1000 nM | IC50 (R2 [2]): > 1000 nM
